Publication PMC11812941 (CPT: Pharmacometrics & Systems Pharmacology, 2024)
Read-outs that look alike come from different tables or passages of the source.

How the values were obtained:
[1] = tested on: patients with GA secondary to AMD (GA lesion area, study eye); experiment: Dose-response model of GA lesion area, pooled FILLY, OAKS and DERBY data; assay type: in vivo, human; conditions: point estimate
In short: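 Study eyes were randomized 2:2:1:1 to a 100 μL intravitreal injection of test compound 15 mg monthly or EOM, or sham monthly or EOM, for ≤24 months. GA lesion area was measured by fundus autofluorescence. A linear-with-time disease progression model with covariates was built from sham and untreated fellow eyes. Step-function drug effects per regimen were fitted in NONMEM.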

[2] = Prevalence of serum antidrug antibodies in FILLY, OAKS and DERBY; assay type: in vivo, human; conditions: detectable at baseline or at any time during the study
[3] = cited from earlier work
[4] = cited from earlier work; remark: listed apart in the source
[5] = tested on: patients with GA secondary to AMD (GA lesion area); conditions: phase II FILLY, cited from earlier work
[6] = tested on: patients with GA secondary to AMD (GA lesion area); conditions: phase III OAKS and DERBY combined, cited from earlier work

Which “model-predicted rate of disease progression (GA lesion growth rate) relative to sham” value ([1]; pegcetacoplan 15 mg intravitreal EOM, 95% CI 0.78, 0.87) does the source give for pegcetacoplan here?
The value was 0.83 fold.

And the “model-predicted rate of disease progression (GA lesion growth rate) relative to sham” value ([1]; pegcetacoplan 15 mg intravitreal monthly, 95% CI 0.75, 0.84)?
Its value is 0.80 fold.

What about the “prevalence of serum antidrug antibodies against the PEG moiety” value [2] of the same substance?
Its value is 67%.

And the “prevalence of serum antidrug antibodies against the peptide moiety” value [2]?
Its value is 5%.

What about the “model-predicted steady-state serum maximal concentration, geometric mean” value ([3]; patients with GA, 15 mg intravitreal EOM, CV 58.1%) of the same substance?
Its value is 1.5 µg/mL.

And the “accumulation from first dose to steady-state, ratio of geometric mean exposure” value ([3]; serum or vitreous humor)?
The value was 1.10–1.50.

And the “average exposure relative to reference body weight 70 kg” value ([4]; 5th percentile of body weight (53 kg), higher, 90% CI 1.16-1.23)?
The value was 1.20 fold.

And the “average exposure relative to reference body weight 70 kg” value ([4]; 95th percentile of body weight (94 kg), lower, 90% CI 0.800-0.853)?
Its value is 0.827 fold.

What about the “effective elimination half-life, median (interquartile range)” value ([4]; patients with paroxysmal nocturnal hemoglobinuria) of the same substance?
Its value is 8.6 (6.9–11.0) days.

What about the “clearance, predicted geometric mean” value ([4]; population PK model, 11 clinical studies, CV 30%) of the same substance?
The value was 0.36 L/day.

And the “reduction in GA lesion area growth compared with sham treatment” value (“reduction in GA lesion area growth” below) ([5]; EOM)?
The value was 20%.

What about the “reduction in GA lesion area growth” value ([5]; monthly) of the same substance?
The value was 29%.

What about the “reduction in GA lesion area growth” value ([6]; EOM) of the same substance?
Its value is 24%.

What about the “reduction in GA lesion area growth” value ([6]; monthly) of the same substance?
Its value is 30%.
